Experiment [1] concerns PC-3M. The experiment is described as follows: Antimetastatic activity in human PC3M cells expressing calcitonin assessed as decreased cell disaggregation by spheroid disaggregation assay. Type of experiment: functional, cell-based. In outline:
(§1)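 Spheroids grown from PC-3M-CT+ single-cell suspension (5×10^4/mL, serum-free RPMI 1640) on low-attachment plates rocked at 37 °C for 2 days, reaching 150–300 μm (~4×10^4 cells). One spheroid per ECM-coated well in serum-free medium, t=0 set at 1 h after plating. Photographed, cultured 48 h at 37 °C, fixed, Diff-Quik stained, migration diameter measured by micrometer minus initial diameter. Reported as percent increase in surface area.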

The test system of experiment [2] is PC-3M. The experiment is described as follows: Antimetastatic activity in human PC3M cells expressing calcitonin assessed as decreased cell migration by spheroid disaggregation assay. Type of experiment: functional, cell-based. In outline:
as §1

For experiment [3], the target named is T1, Hypoxia inducible factors; HIF-1-alpha, HIF-2-alpha (Homo sapiens, UniProt Q16665+Q99814). In words: Inhibition of hypoxia-induced HIF1 activation in human T47D cells at 30 uM by cell based reporter gene assay. In outline: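 Transfected T47D luciferase reporter assay. Compound-treated cells exposed to hypoxia (5% CO2/1% O2/94% N2), normoxia, or 10 μM 1,10-phenanthroline as hypoxia mimetic, then luciferase activity read. Constitutive pGL3 control reporter run alongside.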
For orientation: In a reporter assay the amount or activity of a reporter protein is the signal.

Another experiment relates to T47D. In words: Cell viability in human T47D cells at 30 uM by SRB method. Type of experiment: functional. In outline: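 T47D cells in DMEM/F12 with 10% FCS plated at 30,000/well and left overnight at 37 °C. Compound added, 30 min preincubation, then 16 h (or 48 h) treatment at 37 °C, hypoxic (1% O2) or normoxic.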
A general note: In SRB staining, fixed cells bind dye roughly in proportion to their protein.

Experiment [4] relates to PC-3M. The experiment is described as follows: Antimetastatic activity in human PC3M cells expressing calcitonin assessed as shrinkage of actin fibers at 50 nM by Matrigel barrier assay. Type of experiment: functional, cell-based.
In experiment [5] the test system is PC-3M. The experiment is described as follows: Antimetastatic activity in human PC3M cells expressing calcitonin assessed as inhibition calcitonin-induced invasion at 100 nM by Matrigel barrier assay. Type of experiment: functional, cell-based. In outline: (§2)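 PC-3M-CT+ cells serum-starved 24 h, then 25×10³ cells seeded in the upper insert of Matrigel invasion chambers. Lower chamber held 90% basal RPMI plus 10% conditioned medium from cells expressing active Gαs. After 24 h, non-invaders were removed and the insert underside stained with Diff Quick. Cells counted in ≥6 fields at 100×, corrected for growth rate. Triplicate, repeated twice, mean ± SEM.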

The subject of experiment [6] is PC-3M. In words: Antimetastatic activity in human PC3M cells expressing calcitonin assessed as inhibition of invasion at 100 nM by Matrigel barrier assay. Type of experiment: functional, cell-based. The procedure, abridged: as §2
Experiment [7] concerns PC-3M. The experiment is described as follows: Antimetastatic activity in human PC3M cells expressing calcitonin assessed as inhibition calcitonin-induced reorganization of actin fibers at 50 nM by Matrigel barrier assay. Type of experiment: functional, cell-based.
A short description of experiment [8]: Cytotoxicity against human PC3M cells. Type of experiment: functional, PC-3M.
A short description of experiment [9]: Antimetastatic activity in human PC3M cells expressing calcitonin assessed as decreased cell disaggregation at 500 nM by spheroid disaggregation assay relative to control. Type of experiment: functional, PC-3M. The procedure, abridged: (§3)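 Single PC-3M-CT+ spheroids (150–300 μm, ~4×10⁴ cells, grown 2 days on a rocking shaker in serum-free RPMI) placed on ECM-coated wells in serum-free medium. t = 0 set 1 h after plating. Cultured 48 h at 37 °C, then fixed and Diff-Quik stained. Migration diameter measured by micrometer minus initial spheroid diameter. Reported as average percent increase in surface area.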

Experiment [10] can be described thus: Antimetastatic activity in human PC3M cells expressing calcitonin assessed as decreased cell migration at 500 nM by spheroid disintegration assay relative to control. Type of experiment: functional, PC-3M. The procedure, abridged: as §3
In experiment [11] the target is T1, Hypoxia inducible factors; HIF-1-alpha, HIF-2-alpha. In words: Inhibition of hypoxia-induced HIF1 activation in human T47D cells by cell based reporter gene assay. In outline: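 T47D cells transfected with an HIF-1 luciferase reporter, treated with compound and exposed to hypoxia (5% CO₂/1% O₂/94% N₂) versus normoxia (5% CO₂/95% air). Luciferase activity measured.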

Experiment [12] shares this target. In words: Inhibition of 1,10-phenanthroline-induced HIF1 activation in human T47D cells by cell based reporter gene assay. The procedure, abridged:
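T47D cells transfected with an HIF-1 luciferase reporter, treated with compound and stimulated with 10 μM 1,10-phenanthroline as a hypoxia mimetic. Luciferase activity measured.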

Activity calls are given as the source filed them. No cut-off for these calls is given here. Where only a bound is given, the exact number is not on record here.

The term inhibition denotes the drop in the measured response relative to a control, in per cent. High values mean a strong effect, low ones a weak effect. In the case of `C/C1=C/C(=O)O[C@@H]2C[C@@H](CC[C@H](C)/C=C\C=C\CC1)O[C@@](OC(=O)NCCBr)([C@@H]1CSC(=O)N1)C2`, the outcome in the experiment with PC-3M [1] and in the experiment with PC-3M [2] was inactive. In experiment [3], this molecule showed an inhibition of under 50%. In addition, the Activity with T47D is under 20%.

For `C/C1=C/C(=O)O[C@@H]2C[C@@H](CC[C@H](C)/C=C\C=C\CC1)O[C@@](OC(=O)Nc1ccccc1)([C@@H]1CSC(=O)N1)C2`, the values for the Activity result with PC-3M [1], in the experiment on PC-3M [2] and in the experiment on T47D were “Dose-dependent effect”, “Dose-dependent effect” and under 20%, respectively. Also, the inhibition in experiment [3] was under 50%.

For orientation: IC50 means the concentration needed to halve the response being measured. Take `C/C1=C/C(=O)O[C@@H]2C[C@@H](CC[C@H](C)/C=C\C=C\CC1)O[C@@](O)([C@@H]1CSC(=O)N1)C2` [LATRUNCULIN A]: the outcome with PC-3M [4], in the experiment on PC-3M [5], with PC-3M [6] and in the experiment on PC-3M [7] was Active. The Activity in [8] was 500 nM; with T47D, under 20%. Further, the Fold change in [9] and in experiment [10] was 3 each time. Besides, the concentration for half-maximal inhibition (IC50) stood at 6.7 µM in experiment [11] and 25 µM in [12].

In the case of `C/C1=C/C(=O)O[C@@H]2C[C@@H](CC[C@H](C)/C=C\C=C\CC1)O[C@@](OC(=O)NCCCl)([C@@H]1CSC(=O)N1)C2`, the result with PC-3M [1] and in the experiment with PC-3M [2] was inactive. For the same molecule, in [3], the inhibition was under 50%. In the experiment on T47D, the Activity is given as under 20%.

On to `C/C1=C/C(=O)O[C@@H]2C[C@@H](CC[C@H](C)/C=C\C=C\CC1)O[C@@](OC(=O)NCCCCl)([C@@H]1CSC(=O)N1)C2`, for which the Activity result is “Dose-dependent effect” with PC-3M [1], “Dose-dependent effect” in the experiment with PC-3M [2] and under 20% in the experiment with T47D. Further, the inhibition in [3] was under 50%.

Regarding `C/C1=C/C(=O)O[C@@H]2C[C@@H](CC[C@H](C)/C=C\C=C\CC1)O[C@@](OC(=O)NCc1ccccc1)([C@@H]1CSC(=O)N1)C2`, the Activity result was “Dose-dependent effect” in the experiment with PC-3M [1], “Dose-dependent effect” in the experiment with PC-3M [2] and under 20% in the experiment with T47D. This molecule also had a half-maximal inhibitory concentration (IC50) in experiment [11] of 29 µM.
